In ChEMBL document CHEMBL1159102, “Design, synthesis, and evaluation of 2-aryl-7-(3',4'-dialkoxyphenyl)-pyrazolo[1,5-a]pyrimidines as novel PDE-4 inhibitors” (Bioorg Med Chem Lett, 2010):
pEC50, pIC50: −log10 of the molar value. The source made the active and inactive calls. The calls are words filed in the database; no cut-off is given here.

How the values were obtained:
[1] = biological target: T1, 3',5'-cyclic-AMP phosphodiesterase 4D (Homo sapiens, UniProt Q08499); assay: Inhibition of human PDE4D
T1 sequence (Q08499 whole entry): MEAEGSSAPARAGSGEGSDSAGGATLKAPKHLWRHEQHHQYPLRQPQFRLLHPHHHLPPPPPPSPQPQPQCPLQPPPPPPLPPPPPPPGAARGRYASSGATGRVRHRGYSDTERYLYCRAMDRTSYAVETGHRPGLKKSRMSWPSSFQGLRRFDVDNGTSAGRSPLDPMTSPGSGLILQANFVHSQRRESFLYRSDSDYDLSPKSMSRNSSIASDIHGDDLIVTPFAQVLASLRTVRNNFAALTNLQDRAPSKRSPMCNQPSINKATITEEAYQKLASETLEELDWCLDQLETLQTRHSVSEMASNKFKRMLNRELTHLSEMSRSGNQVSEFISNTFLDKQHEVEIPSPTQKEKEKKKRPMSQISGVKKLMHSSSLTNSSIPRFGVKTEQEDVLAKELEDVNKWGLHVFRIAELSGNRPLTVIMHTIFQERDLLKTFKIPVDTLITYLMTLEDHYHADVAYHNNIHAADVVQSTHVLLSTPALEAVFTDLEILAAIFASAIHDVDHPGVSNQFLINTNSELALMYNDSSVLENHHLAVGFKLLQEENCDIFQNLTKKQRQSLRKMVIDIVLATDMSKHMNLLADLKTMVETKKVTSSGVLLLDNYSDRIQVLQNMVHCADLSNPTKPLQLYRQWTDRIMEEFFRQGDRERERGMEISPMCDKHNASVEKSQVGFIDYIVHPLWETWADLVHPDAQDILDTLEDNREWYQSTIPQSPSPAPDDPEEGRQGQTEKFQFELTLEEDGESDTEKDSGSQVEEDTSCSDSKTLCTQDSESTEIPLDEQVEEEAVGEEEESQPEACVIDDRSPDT

[2] = biological target: cGMP-specific 3',5'-cyclic phosphodiesterase (Homo sapiens, UniProt O76074); assay: Inhibition of PDE5
[3] = Inhibition of PDE7
[4] = Inhibition of PDE4
[5] = Inhibition of PDE3
[6] = biological target: T1, 3',5'-cyclic-AMP phosphodiesterase 4D; assay: Inhibition of human PDE4D in U937 cells assessed as cAMP level at 10 uM relative to control; type: cell-based; set-up: scale not given: the % may be the effect or the level left; settings: U-937
Method in brief: (§1)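 cAMP content of U937 cells was measured after compound exposure and reported as a percentage of the untreated control level. Separately, an EC50 was derived for cAMP accumulation in the same cells.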

[7] = biological target: T1, 3',5'-cyclic-AMP phosphodiesterase 4D; assay: Inhibition of human PDE4D in U937 cells assessed as cAMP level at 20 uM relative to control; type: cell-based; set-up: scale not given: the % may be the effect or the level left; settings: U-937; method in brief: as §1
Mus musculus [8] = assay: Inhibition of ovalbumin-induced airway hyperresponsiveness in mouse at 30 mg/kg measured after 48 hrs of ovalbumin challenge; type: functional, organism-based; set-up: dose 30 mg/kg
Mus musculus [9] = assay: Inhibition of ovalbumin-induced eosinophil peroxidase activity in mouse bronchoalveolar lavage fluid at 30 mg/kg measured after 62 hrs of ovalbumin challenge relative to control; type: functional; settings: Lung
Method in brief: (§2)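 Mice received an ovalbumin inhalation challenge, with compounds given in 0.5% CMC vehicle. Bronchoalveolar lavage fluid was collected 62 h after OVA inhalation, and eosinophil peroxidase activity was measured as a marker of eosinophil infiltration. Data are mean ± SD, n = 9–10 per group, compared with the vehicle group.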

Mus musculus [10] = assay: Inhibition of ovalbumin-induced airway hyperresponsiveness in mouse at 100 mg/kg measured after 48 hrs of ovalbumin challenge; type: functional, organism-based; set-up: dose 100 mg/kg
[11] = biological target: T1, 3',5'-cyclic-AMP phosphodiesterase 4D; assay: Inhibition of human PDE4D in U937 cells assessed as cAMP accumulation; type: cell-based, U-937; method in brief: as §1
Mus musculus [12] = assay: Inhibition of ovalbumin-induced eosinophil peroxidase activity in mouse bronchoalveolar lavage fluid at 100 mg/kg measured after 62 hrs of ovalbumin challenge relative to control; type: functional; settings: Lung; method in brief: as §2

Row | SMILES | pIC50 [1] | other results
1 | Fc1cccc(-c2cc3nccc(-c4ccc(OC(F)F)c(OCC5CC5)c4)n3n2)c1 | 7.00 | 
2 | FC(F)Oc1ccc(-c2ccnc3cc(-c4cccnc4)nn23)cc1OCC1CC1 | 7.57 | pIC50 [2]: 5.46; pIC50 [3]: 5.52; pIC50 [4]: 8.05; pIC50 [5]: < 5.30
3 | FC(F)Oc1ccc(-c2ccnc3cc(-c4cccc(Br)c4)nn23)cc1OCC1CC1 | 7.89 | Activity [6]: 57.1%
4 | CC(C)(C)OC(=O)N1CCN(c2cccc(-c3cc4nccc(-c5ccc(OC(F)F)c(OCC6CC6)c5)n4n3)c2)CC1 | 7.27 | 
5 | COc1ccc(-c2ccnc3cc(-c4cccc(Br)c4)nn23)cc1OC1CCCC1 | 7.52 | Activity [7]: 11.4%
6 | CC(=O)Oc1cccc(-c2cc3nccc(-c4ccc(OC(F)F)c(OCC5CC5)c4)n3n2)c1 | 7.74 | 
7 | C=CCOc1cccc(-c2cc3nccc(-c4ccc(OC(F)F)c(OCC5CC5)c4)n3n2)c1 | 7.49 | 
8 | Nc1cccc(-c2cc3nccc(-c4ccc(OC(F)F)c(OCC5CC5)c4)n3n2)c1 | 7.34 | 
9 | COc1cccc(-c2cc3nccc(-c4ccc(OC)c(OC5CCCC5)c4)n3n2)c1 | 7.40 | Activity [7]: 20.1%
10 | N#CNc1cccc(-c2cc3nccc(-c4ccc(OC(F)F)c(OCC5CC5)c4)n3n2)c1 | 7.40 | 
11 | O=C(Nc1c(Cl)cncc1Cl)c1ccc(OC(F)F)c(OCC2CC2)c1 [ROFLUMILAST] |  | inhibition (Mus musculus [8]): Active; inhibition in vivo at 30 mg/kg (Mus musculus [9]): 50%
12 | FC(F)Oc1ccc(-c2ccnc3cc(-c4cc(Cl)cc(Cl)c4)nn23)cc1OCC1CC1 | 7.00 | 
13 | N#CCCNc1cccc(-c2cc3nccc(-c4ccc(OC(F)F)c(OCC5CC5)c4)n3n2)c1 | 7.08 | 
14 | CN(C)C(=O)c1cccc(-c2cc3nccc(-c4ccc(OC(F)F)c(OCC5CC5)c4)n3n2)c1 | 7.64 | 
15 | FC(F)Oc1ccc(-c2ccnc3cc(-c4cccc(I)c4)nn23)cc1OCC1CC1 | 8.22 | Activity [6]: 19.8%; pIC50 [2]: < 5.30; pIC50 [3]: < 5.30; pIC50 [5]: 5.70
16 | COc1cc(OC)cc(-c2cc3nccc(-c4ccc(OC(F)F)c(OCC5CC5)c4)n3n2)c1 | 7.54 | 
17 | COc1ccc(-c2ccnc3cc(-c4ccc(Br)cc4)nn23)cc1OC1CCCC1 | 6.89 | 
18 | COc1ccc(-c2ccnc3cc(-c4cc(Cl)ccc4Cl)nn23)cc1OC1CCCC1 | 7.52 | 
19 | CCN(CC)C(=O)c1cccc(-c2cc3nccc(-c4ccc(OC(F)F)c(OCC5CC5)c4)n3n2)c1 | 7.17 | 
20 | COc1ccc(-c2ccnc3cc(-c4ccccc4Br)nn23)cc1OC1CCCC1 | 6.85 | 
21 | CC(C)Oc1cccc(-c2cc3nccc(-c4ccc(OC(F)F)c(OCC5CC5)c4)n3n2)c1 | 7.34 | 
22 | FC(F)Oc1ccc(-c2ccnc3cc(-c4cccc(C(F)F)c4)nn23)cc1OCC1CC1 | 7.41 | 
23 | [O-][n+]1cccc(-c2cc3nccc(-c4ccc(OC(F)F)c(OCC5CC5)c4)n3n2)c1 | 7.38 | inhibition (Mus musculus [10]): Active; pEC50 [11]: 5.79; pIC50 [2]: < 5.30; pIC50 [3]: < 5.30; inhibition in vivo at 100 mg/kg (Mus musculus [12]): 50%; pIC50 [4]: 7.59; pIC50 [5]: < 5.30
24 | COc1ccc(-c2cc3nccc(-c4ccc(OC)c(OC5CCCC5)c4)n3n2)cc1 | 7.22 | 
25 | CN(CCN)c1cccc(-c2cc3nccc(-c4ccc(OC(F)F)c(OCC5CC5)c4)n3n2)c1 | 7.33 | 
26 | FC(F)Oc1ccc(-c2ccnc3cc(-c4ccccc4)nn23)cc1OCC1CC1 | 6.89 | 

Row | SMILES | pIC50 [1] | other results
27 | COc1ccc(-c2ccnc3cc(-c4cccc(Cl)c4)nn23)cc1OC1CCCC1 | 7.70 | Activity [7]: 19.7%
28 | COc1ccc(-c2ccnc3cc(-c4ccc(Cl)cc4)nn23)cc1OC1CCCC1 | 7.05 | 
29 | CN(C)c1cccc(-c2cc3nccc(-c4ccc(OC(F)F)c(OCC5CC5)c4)n3n2)c1 | 6.92 | 
30 | COc1ccc(-c2cc3nccc(-c4ccc(OC(F)F)c(OCC5CC5)c4)n3n2)cc1O | 7.49 | 
31 | FC(F)Oc1ccc(-c2ccnc3cc(-c4cc(Cl)ccc4Cl)nn23)cc1OCC1CC1 | 6.70 | 
32 | Oc1cccc(-c2cc3nccc(-c4ccc(OC(F)F)c(OCC5CC5)c4)n3n2)c1 | 7.68 | 
33 | COCCOC(=O)c1cccc(-c2cc3nccc(-c4ccc(OC(F)F)c(OCC5CC5)c4)n3n2)c1 | 6.80 | 
34 | CCOc1cccc(-c2cc3nccc(-c4ccc(OC(F)F)c(OCC5CC5)c4)n3n2)c1 | 7.32 | 
35 | FC(F)Oc1ccc(-c2ccnc3cc(-c4cccc(Cl)c4)nn23)cc1OCC1CC1 | 7.44 | 
36 | CCNC(=O)c1cccc(-c2cc3nccc(-c4ccc(OC(F)F)c(OCC5CC5)c4)n3n2)c1 | 7.55 | 
37 | COc1ccc(-c2cc3nccc(-c4ccc(OC(F)F)c(OCC5CC5)c4)n3n2)cc1OC | 7.60 | 
38 | NC(=O)Nc1cccc(-c2cc3nccc(-c4ccc(OC(F)F)c(OCC5CC5)c4)n3n2)c1 | 6.82 | 
39 | FC(F)Oc1ccc(-c2ccnc3cc(-c4cccc(C(F)(F)F)c4)nn23)cc1OCC1CC1 | 6.72 | 
40 | O=C(O)c1cccc(-c2cc3nccc(-c4ccc(OC(F)F)c(OCC5CC5)c4)n3n2)c1 | 8.05 | 
41 | COC(=O)c1cccc(-c2cc3nccc(-c4ccc(OC(F)F)c(OCC5CC5)c4)n3n2)c1 | 7.43 | 
42 | CS(=O)(=O)CNc1cccc(-c2cc3nccc(-c4ccc(OC(F)F)c(OCC5CC5)c4)n3n2)c1 | 7.49 | 
43 | FC(F)Oc1ccc(-c2ccnc3cc(-c4cccc(-n5cnnn5)c4)nn23)cc1OCC1CC1 | 7.36 | 
44 | COc1ccc(-c2ccnc3cc(-c4ccccc4)nn23)cc1OC1CCCC1 | 7.15 | 
45 | CC(C)OC(=O)c1cccc(-c2cc3nccc(-c4ccc(OC(F)F)c(OCC5CC5)c4)n3n2)c1 | 7.40 | 
46 | CC(C)(C)NC(=O)c1cccc(-c2cc3nccc(-c4ccc(OC(F)F)c(OCC5CC5)c4)n3n2)c1 | 7.36 | 
47 | CNc1cccc(-c2cc3nccc(-c4ccc(OC(F)F)c(OCC5CC5)c4)n3n2)c1 | 7.40 | 
48 | O=C(c1cccc(-c2cc3nccc(-c4ccc(OC(F)F)c(OCC5CC5)c4)n3n2)c1)N1CCCCC1 | 7.19 | 
49 | COc1cccc(-c2cc3nccc(-c4ccc(OC(F)F)c(OCC5CC5)c4)n3n2)c1 | 7.52 | Activity [6]: 44.4%
50 | FC(F)Oc1ccc(-c2ccnc3cc(-c4cccc(N5CCCCC5)c4)nn23)cc1OCC1CC1 | 7.00 | 
51 | COc1ccc(-c2ccnc3cc(-c4ccccc4OC)nn23)cc1OC1CCCC1 | 7.15 | 
